# From PubChem BioAssay
# The list is not random: actives were taken first. Their share in the collection is about 3.5%.
# RGS4 act = RGS4 potentiators or activators, primary screen, cell-based, HEK293 M3R inducible RGS4, calcium flux; carbachol calcium flux Fluo4; hits give low values; B-score at 10 µM; 310,000 tested, 0.92% active; AID 463111, 2010;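 active means B-score of the integrated calcium signal more than 4 SD below the library mean, with starting fluorescence not abnormally high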;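 further: negative B-score means reduced calcium response which marks RGS4 activation or potentiation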
#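 test system = HEK293 cells with stable M3R and inducible RGS4 | schedule = recording 10 s baseline at 1 Hz, 100 s post-agonist | technique = Fluo4-AM (2 µM) calcium-flux fluorescence, kinetic read | measure = Agonist-evoked peak-minus-minimum fluorescence over baseline, integrated ratio, B score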
# MrgX1 PAM = positive allosteric modulators of MrgX1, primary screen, HEK293 cells, Fluo-4 calcium flux | Mas-related G-protein coupled receptor member X1 (Homo sapiens), Q96LB2 | 310,000 tested, 0.63% active | B-score at 10 µM | AID 588675, 2011 | FDSS; hits give high values;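 active means plate-corrected calcium response at least 3 library SD above typical, normal starting fluorescence, not activating the receptor alone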;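 further: compound read alongside a low EC10 to EC30 dose of BAM8-22 agonist; peak minus trough fluorescence over baseline measured at the second addition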
# Target sequence (Q96LB2 whole entry, looked up): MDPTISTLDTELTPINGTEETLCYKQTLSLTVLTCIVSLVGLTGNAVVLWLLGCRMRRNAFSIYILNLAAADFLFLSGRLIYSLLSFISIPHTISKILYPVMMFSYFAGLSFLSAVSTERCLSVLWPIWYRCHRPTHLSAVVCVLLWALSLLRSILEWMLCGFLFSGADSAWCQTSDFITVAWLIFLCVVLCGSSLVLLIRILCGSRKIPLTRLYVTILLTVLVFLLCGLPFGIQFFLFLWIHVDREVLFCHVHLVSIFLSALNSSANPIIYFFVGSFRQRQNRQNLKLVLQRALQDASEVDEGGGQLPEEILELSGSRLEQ
# MrgX1 antagonist = antagonists of human MrgX1 receptor, primary screen, HEK293 cells, Fluo-4 calcium flux; Mas-related G-protein coupled receptor member X1 (Homo sapiens), Q96LB2; BAM8-22 antagonism; hits give low values; B-score at 10 µM; 310,000 tested, 1.3% active; AID 588676, 2011;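 active means calcium-response B-score plate-corrected more than 3 library SD below zero, starting fluorescence within 5 deviations, no agonist response on first addition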;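 further: peak minus trough fluorescence over baseline after final BAM8-22 challenge near maximal dose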
# RGS4 inh = RGS4 inhibitors, primary screen, cell-based, HEK293 M3R inducible RGS4, calcium flux | Fluo-4 calcium flux; hits give high values; triggered by carbachol at its EC20 | B-score at 10 µM | 310,000 tested, 0.45% active | AID 463165, 2010;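 active means B-score, a plate-corrected calcium signal, over three deviations above library mean, with baseline fluorescence within five deviations of library mean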;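 further: RGS4 expression induced by doxycycline in cells with stable M3 receptor; B-score is computed from the integrated fluorescence ratio over baseline after carbachol; higher B-score means a larger calcium signal and so more RGS4 inhibition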
# Target sequence (P49798 whole entry, looked up): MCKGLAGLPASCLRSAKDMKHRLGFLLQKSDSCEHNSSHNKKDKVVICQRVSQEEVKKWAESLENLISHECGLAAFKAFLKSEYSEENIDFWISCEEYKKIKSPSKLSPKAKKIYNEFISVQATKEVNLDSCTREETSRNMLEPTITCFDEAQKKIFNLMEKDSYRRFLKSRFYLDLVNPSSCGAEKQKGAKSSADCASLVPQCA
# MrgX1 ag = agonists of human MrgX1 receptor, primary screen, HEK293 cells, Fluo-4 calcium flux; Fluo-4 calcium fluorescence, agonist mode; hits give high values; B-score at 10 µM; 310,000 tested, 0.44% active; AID 588627, 2011;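 active means calcium response B-score plate-corrected fluorescence ratio at least 3 library SD, with starting fluorescence B-score inside 5 SD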
#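 Material – MrgX1-expressing HEK293 cells · Input – 15,000 cells seeded per well · Dosing – compound as first of three additions · Times – overnight seeding, then 1 h dark dye loading · Measured by – kinetic Fluo-4 NW fluorescence of intracellular calcium · Read-out – B-scored fluorescence response ratio · Benchmarks – positive and negative control wells on each plate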
# MrgX1 antag conf = MrgX1 receptor antagonists, duplicate retest, confirmation, HEK293 cells, Fluo-4 calcium flux; shares compounds with MrgX1 antagonist; remaining BAM8-22 calcium response % of control (hits give low values), % at 10 µM; 2,300 tested, 19% active; BAM8-22 calcium flux; hits give low values; AID 602420, 2012;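 active means remaining agonist calcium response no higher than 100% minus 3 SD of agonist-only control wells, with starting fluorescence near control levels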;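 further: agonist BAM8-22 given at a near maximal EC90 to ECmax level; peak minus minimum fluorescence divided by baseline after agonist addition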
# HEK293 Ca flux = nonspecific calcium signal in parental HEK293, confirmation, counter-screen for MrgX1 antagonist project, parental HEK293 cells, Fluo-4 calcium flux; fluorescence ratio F(max-min)/F0 at 10 µM; 4,000 tested, 2% active; shares compounds with MrgX1 antagonist; Fluo-4 calcium fluorescence, FDSS;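 active means duplicate-averaged calcium fluorescence ratio at least three times the standard deviation of buffer wells, a nonspecific response in parental cells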
# HEK293 Ca counter = calcium response in parental HEK293 cells, primary screen, counter-screen for MrgX1 allosteric activator project, cell-based, Fluo-4 calcium flux, duplicate; shares compounds with MrgX1 antagonist; Fluo-4 fluorescence ratio; hits give high values; fluorescence ratio F(max-min)/F0 at 10 µM; 4,000 tested, 0.4% active; AID 624114, 2012;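 active means calcium fluorescence ratio, averaged over duplicates, at least 3 SD of the buffer-well ratio, meaning a nonspecific response in receptor-free cells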;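 further: untransfected parental HEK293 lacking MrgX1 used as counterscreen for MrgX1 allosteric activators; fluorescence change taken during the second addition on a kinetic imager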
# HEK293 Ca cntr2 = calcium response in parental HEK293 cells, primary screen, counter-screen for MrgX1 agonist project, cell-based, Fluo-4 calcium flux, duplicate, agonist mode. fluorescence ratio F(max-min)/F0 at 10 µM. Fluo-4 calcium fluorescence (FDSS); hits give high values. shares compounds with MrgX1 antagonist. 4,000 tested, 8.7% active. AID 624115, 2012;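 active means calcium fluorescence ratio at least three times the spread of buffer wells, meaning a non-specific response in parental cells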
# * marks the source's active call; other numbers are inactive results; i = inactive; nt = not tested or not shown.
SMILES,RGS4 act,MrgX1 PAM,MrgX1 antagonist,RGS4 inh,MrgX1 ag,MrgX1 antag conf,HEK293 Ca flux,HEK293 Ca counter,HEK293 Ca cntr2
Cc1ccc(NC(=O)C2(c3cccs3)CCOCC2)cc1C,i,i,-4.8*,i,i,i,i,i,i
NNc1nc(Nc2ccccc2)nc(Nc2ccccc2)n1,i,i,i,i,i,nt,nt,nt,nt
CCOC(=O)N1CCN(C(=S)NC(=O)c2c(-c3c(Cl)cccc3Cl)noc2C)CC1,i,i,i,i,i,nt,nt,nt,nt
Cc1ccc(-c2noc(C3CCN(C(=O)Nc4ccc(C#N)cc4)CC3)n2)o1,i,i,-4.6*,i,i,76%*,i,i,i
NC(=S)Nc1ccc(Cl)cc1Cl,i,i,-6.5*,i,i,i,i,i,i
COc1ccc2c(c1)CCCN2C(N)=O,i,i,-4.9*,i,i,i,i,i,i
CCOC(=O)C1CCCN(C(=O)c2cc(Nc3ccc(OC)c(OC)c3)nc3ccccc23)C1 (stereo not drawn),i,i,i,i,i,nt,nt,nt,nt
CCOC(=O)Cc1csc(SC(C)C(=O)NC2CCCCC2C)n1 (stereo not drawn),i,i,-5.3*,i,i,85%*,i,i,i
COc1ccc(CNC(=O)C2CCN(c3nnc(N4CCCC4=O)s3)CC2)cc1,i,i,-5.3*,i,i,i,i,i,i
COc1ccc(C(CNc2ncnc3sc(C)c(C)c23)N(C)C)cc1 (stereo not drawn),i,i,i,i,i,nt,nt,nt,nt
CCOc1ccc(S(=O)(=O)c2c(C(=O)c3ccc(C)cc3)cnc3cc4c(cc23)OCCO4)cc1,i,i,i,i,i,nt,nt,nt,nt
CCCc1nnc(SCC(=O)Nc2nccs2)o1,i,i,i,i,i,nt,nt,nt,nt
O=C(NCCSCc1ccco1)Nc1cc(Cl)cc(Cl)c1,i,i,-5.4*,i,i,68%*,i,i,i
Cc1[nH]ccc(=O)c1OCc1c(Cl)cccc1Cl,i,i,-6.7*,i,i,i,i,i,i
CCc1cc(=O)oc2cc(OC(C)=O)cc(OC(C)=O)c12,i,i,-8.3*,i,i,i,i,i,i
COc1ccc(/C=N/n2c(N)nc3ccccc32)cc1OC,nt,i,-8.6*,nt,i,i,i,i,i
O=C(O)c1cn(Cc2cccnc2)c(=O)c2ccccc12,i,i,i,i,i,nt,nt,nt,nt
CN(C)c1ccc(CN(C(=O)c2cc3ccccc3oc2=O)C2CCS(=O)(=O)C2)cc1 (stereo not drawn),i,i,i,i,i,nt,nt,nt,nt
N#C/C(=C(/O)c1cccc(F)c1)c1nc2ccccc2s1,i,i,i,i,i,nt,nt,nt,nt
Cc1ccccc1Cc1c(C)nc2ncnn2c1C,i,i,-7.8*,i,i,i,i,i,i
C[C@H](NC(=O)c1nc[nH]c1C(=O)N[C@@H](CCCCNC(=O)OC(C)(C)C)C(=O)OC(C)(C)C)C(=O)OCc1ccccc1,i,i,i,i,i,nt,nt,nt,nt
O=C(Nc1ccc2[nH]ccc2c1)c1ccc(F)cc1,i,i,i,i,i,nt,nt,nt,nt
CCOc1ccccc1CN1CCN(Cc2cc3ccccc3[nH]2)CC1CCO (stereo not drawn),i,i,i,i,i,nt,nt,nt,nt
COc1ccc(/C=C/C(=O)NCCc2ccc(OC)c(OC)c2)cc1,i,i,i,i,i,nt,nt,nt,nt
O=C(NC(=S)Nc1ccccc1N1CCOCC1)c1ccc(Br)cc1,i,i,i,i,i,nt,nt,nt,nt
SMILES,RGS4 act,MrgX1 PAM,MrgX1 antagonist,RGS4 inh,MrgX1 ag,MrgX1 antag conf,HEK293 Ca flux,HEK293 Ca counter,HEK293 Ca cntr2
NS(=O)(=O)c1cccc(NC(=O)Nc2ccc(Cl)cc2)c1,i,i,-6.3*,i,i,83%*,i,i,i
CC12C(=O)N(c3ccccn3)C(=O)C1C1C=CC2C1 (stereo not drawn),i,i,-5*,i,i,i,i,i,i
Cc1cccc(NC(=O)CSc2nc3ccccc3nc2N2CC(C)OC(C)C2)c1 (stereo not drawn),i,i,i,i,i,nt,nt,nt,nt
O=C(CSc1nnc(NC(=O)c2c(F)cccc2F)s1)Nc1ccc(F)cc1,i,i,-6.2*,i,i,i,i,i,i
CCn1cc(CN2CCc3c([nH]c4ccccc34)C2c2cccc(OC)c2OC)c(C)n1 (stereo not drawn),i,i,-5.4*,i,i,i,i,i,i
COc1ccc(C(=O)OCc2csc(C)n2)c(O)c1,i,i,i,i,i,nt,nt,nt,nt
O=C(NC(=S)Nc1ccccc1N1CCOCC1)c1cccs1,i,i,-4.7*,i,i,i,i,i,i
CCOc1cccc(C(=O)NC(=S)Nc2cccc(NC(=O)c3ccccc3Cl)c2)c1,i,i,i,i,i,nt,nt,nt,nt
O=[N+]([O-])c1c(NCCCO)cc(Sc2ccc(Cl)cc2)c2nonc12,i,i,i,i,i,nt,nt,nt,nt
Cc1cc(C(=O)N/N=C/c2cccnc2)n[nH]1,i,i,i,i,i,nt,nt,nt,nt
CCOCc1cnc(C)nc1NCC(=O)c1c(C)[nH]c2ccc(OC)cc12,i,i,-8.8*,i,i,i,i,i,i
O=C(NCc1ccc(F)cc1)c1ccc(NC(=O)C2CCCO2)cc1 (stereo not drawn),i,i,i,i,i,nt,nt,nt,nt
COc1ccc(S(=O)(=O)N2CCCC2)cc1NC(=O)c1ccccc1,i,i,i,i,i,nt,nt,nt,nt
